How the values were obtained:
AURORA-A mRNA = assay: Quantitative real-time PCR of AURORA-A mRNA in MV4-11 cells; assay type: cell-based, human; settings: 0.1 µM
Procedure, shortened: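 MV4-11 cells were exposed for 6 h, and RNA and protein were isolated in parallel. AURORA-A mRNA was measured by RT-qPCR and normalised to DMSO-treated control cells; bars are means of technical replicates.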

AURORA-A [1] = target: T1, AURORA-A (Homo sapiens, UniProt O14965); assay: AURORA-A-NanoLuc target engagement assay; assay type: binding
T1 sequence (O14965 1-403): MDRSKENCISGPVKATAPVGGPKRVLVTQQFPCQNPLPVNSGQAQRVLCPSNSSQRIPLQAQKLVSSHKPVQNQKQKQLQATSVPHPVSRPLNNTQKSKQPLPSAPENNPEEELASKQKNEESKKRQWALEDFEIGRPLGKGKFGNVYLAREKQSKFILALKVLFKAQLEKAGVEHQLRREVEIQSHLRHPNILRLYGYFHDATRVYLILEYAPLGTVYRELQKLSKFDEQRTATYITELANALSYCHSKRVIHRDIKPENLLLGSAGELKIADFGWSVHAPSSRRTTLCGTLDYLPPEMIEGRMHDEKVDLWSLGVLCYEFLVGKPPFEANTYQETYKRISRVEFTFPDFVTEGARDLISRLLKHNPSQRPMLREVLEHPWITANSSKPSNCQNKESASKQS

AURORA-A [2] = target: T1, AURORA-A; assay: Immunoblot of AURORA-A in compound-treated MV4-11 cells; assay type: cell-based; settings: 6 hours
AURKA = target: T2, AURKA (Homo sapiens, UniProt O14965); assay: Kinobead selectivity profiling: AURKA; assay type: binding
T2 sequence (O14965 1-403): T1 sequence (O14965 1-403)

[3] = target: CEREBLON thalidomide-binding domain (TBD) (Homo sapiens, UniProt Q96SW2); assay: Isothermal titration calorimetry, CEREBLON-TBD into JB170
Sequence of CEREBLON thalidomide-binding domain (TBD) (Q96SW2 320-428): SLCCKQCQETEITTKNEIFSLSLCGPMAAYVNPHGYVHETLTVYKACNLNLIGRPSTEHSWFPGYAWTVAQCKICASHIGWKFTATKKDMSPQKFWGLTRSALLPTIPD

[4] = target: AURORA-B^R160L,E162T,K165R (Homo sapiens, UniProt Q96GD4, E161T/K164R/R159L); assay: Immunoblot of HA-tagged AURORA-B swap mutant x3 in MV4-11 cells; assay type: cell-based; settings: 6 hours
Sequence of AURORA-B^R160L,E162T,K165R (Q96GD4 1-345 isoform Q96GD4-5 R160L/E162T/K165R): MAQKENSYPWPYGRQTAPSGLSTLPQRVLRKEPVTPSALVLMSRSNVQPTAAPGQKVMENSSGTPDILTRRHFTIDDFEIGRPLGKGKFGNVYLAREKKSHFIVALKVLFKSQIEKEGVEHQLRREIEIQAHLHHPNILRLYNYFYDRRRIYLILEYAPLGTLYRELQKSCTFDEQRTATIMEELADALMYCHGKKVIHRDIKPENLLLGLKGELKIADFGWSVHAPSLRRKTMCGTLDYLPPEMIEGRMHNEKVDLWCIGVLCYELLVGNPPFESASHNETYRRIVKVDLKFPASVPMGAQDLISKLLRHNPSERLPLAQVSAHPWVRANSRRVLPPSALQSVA

MV4-11 cells = assay: BrdU/PI flow cytometry, cell cycle distribution of MV4-11 cells; assay type: cell-based, human; settings: 0.5 µM, 12 hours
Procedure, shortened: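 Cells were pulsed with 10 µM BrdU for 1 h, washed in ice-cold PBS and fixed overnight in 80% ethanol at −20 °C. After a 1% BSA/PBS-T wash, they were stained 30 min at 37 °C with RNase A (24 µg/ml) and propidium iodide (54 µM), then analysed by flow cytometry. For IMR5, the EtOH-treated cells of the doxycycline-inducible line served as the non-overexpressing cells.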

AURORA-B^E162T = AURORA-B^E162T (Homo sapiens, UniProt Q96GD4, E161T); assay: Immunoblot of HA-tagged AURORA-B swap mutant in MV4-11 cells; assay type: cell-based; settings: 6 hours
Sequence of AURORA-B^E162T (Q96GD4 1-345 isoform Q96GD4-5 E162T): as the sequence (Q96GD4 1-345 isoform Q96GD4-5 R160L/E162T/K165R) above, with L160R, R165K counted along it

AURORA-A [5] = target: T1, AURORA-A; assay: HiBiT assay: AURORA-A levels based on luciferase measurements in MV4-11 cells; assay type: cell-based
Procedure, shortened: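 HiBiT-tagged wild-type or mutant AURORA-A was expressed stably in MV4-11 cells (infected twice, 24 h apart, selected 72 h after infection). Cells were exposed to serial dilutions of the test compound for 6 h and lysed with lytic detection reagent containing the LgBiT fragment. Luminescence was then read. DC50 and DCmax were derived from the concentration–response data.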

[6] = alamarBlue cell viability assay, MV4-11 cells; assay type: cell-based; settings: human
Procedure, shortened: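 MV4-11 cells (6 x10^3 per well) were exposed for various times, with compound refreshed every 24 h. Viability was read with alamarBlue HS reagent as fluorescence (excitation 550 nm, emission 600 nm).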

ACAD10 = target: T3, ACAD10 (Homo sapiens, UniProt Q6JQN1); assay: Kinobead selectivity profiling: ACAD10; assay type: binding
T3 sequence (Q6JQN1 1-1059): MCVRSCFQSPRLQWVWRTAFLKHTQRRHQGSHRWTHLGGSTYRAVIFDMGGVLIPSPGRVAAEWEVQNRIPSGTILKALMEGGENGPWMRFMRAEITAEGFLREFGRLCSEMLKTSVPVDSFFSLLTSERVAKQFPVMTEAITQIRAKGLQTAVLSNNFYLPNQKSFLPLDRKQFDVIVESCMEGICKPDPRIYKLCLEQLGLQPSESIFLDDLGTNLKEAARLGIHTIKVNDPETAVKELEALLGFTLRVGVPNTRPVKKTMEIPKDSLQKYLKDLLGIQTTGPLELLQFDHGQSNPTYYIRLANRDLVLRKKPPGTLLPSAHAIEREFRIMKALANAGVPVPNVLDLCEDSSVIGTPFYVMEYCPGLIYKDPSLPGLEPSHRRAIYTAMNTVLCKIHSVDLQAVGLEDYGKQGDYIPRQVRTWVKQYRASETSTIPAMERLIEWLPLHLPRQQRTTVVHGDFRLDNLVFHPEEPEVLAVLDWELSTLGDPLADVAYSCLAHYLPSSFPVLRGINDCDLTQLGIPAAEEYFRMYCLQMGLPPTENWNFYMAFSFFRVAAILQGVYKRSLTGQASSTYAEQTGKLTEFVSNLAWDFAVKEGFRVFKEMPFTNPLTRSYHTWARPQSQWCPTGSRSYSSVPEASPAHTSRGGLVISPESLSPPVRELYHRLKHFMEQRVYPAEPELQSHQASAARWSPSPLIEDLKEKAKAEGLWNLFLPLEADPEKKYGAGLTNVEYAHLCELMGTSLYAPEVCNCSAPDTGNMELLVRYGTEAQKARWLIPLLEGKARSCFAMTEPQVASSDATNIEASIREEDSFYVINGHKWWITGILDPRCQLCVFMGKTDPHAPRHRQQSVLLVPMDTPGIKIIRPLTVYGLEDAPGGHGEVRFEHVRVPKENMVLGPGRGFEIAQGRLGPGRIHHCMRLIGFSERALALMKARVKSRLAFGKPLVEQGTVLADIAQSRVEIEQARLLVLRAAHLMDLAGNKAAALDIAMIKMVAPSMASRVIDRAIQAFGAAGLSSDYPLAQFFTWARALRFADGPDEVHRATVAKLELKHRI

Compound: COc1cc(Nc2ncc3c(n2)-c2ccc(Cl)cc2C(c2c(F)cccc2OC)=NC3)ccc1C(=O)NCCOCCOCCNC(=O)COc1cccc2c1C(=O)N(C1CCC(=O)NC1=O)C2=O (centres unmarked) [JB170]
- AURORA-A mRNA levels (AURORA-A mRNA): not reduced
- EC50 (AURORA-A [1]): 193 nM
- difference of affinities for AURORA-A and AURORA-B (AURORA-A [1]; AURORA-A vs AURORA-B, depending on experimental conditions (BRET, Kinobeads)): 3- to 50 fold
- reduction of AURORA-A levels (in words) (AURORA-A [2]; 10 nM): reduced AURORA-A levels modestly
- reduction of AURORA-A levels (in words) (AURORA-A [2]; 100 nM and 1 µM): substantial degradation
- degrader activity on co-incubation with alisertib or thalidomide (AURORA-A [2]): abolished its degrader activity
- depletion of AURORA-A under proteasomal inhibition by MG132 (AURORA-A [2]; MG132 10 µM): completely blocked
- depletion of AURORA-A under inhibition of cullin neddylation by MLN4924 (AURORA-A [2]; MLN4924 3 µM): completely blocked
- Kd (AURKA): 99 nM
- Kd [3]: 6880 nM
- JB170-mediated degradation of AURORA-B^R160L,E162T,K165R with respect to AURORA-A [4]: strongly attenuated
- cell cycle distribution (MV4-11 cells): delayed or arrested S-phase progression
- JB170-mediated degradation of AURORA-B^E162T with respect to AURORA-A (AURORA-B^E162T): strongly attenuated
- concentration of maximal depletion of AURORA-A (DCmax) (AURORA-A [5]; HiBiT-AURORA-A, 6 hours): 300 nM
- concentrations ineffective in depleting AURORA-A (Hook effect) (AURORA-A [5]; immunoblot and luminescence assays): ≥ 10 µM
- viability at 72 h, 1 µM [6]: 32%
- Kd (ACAD10): 253 nM
